Data published in ChEMBL document CHEMBL1143838, “Candida albicans and Candida dubliniensis respond differently to echinocandin antifungal agents in vitro” (2007).
*1 amine or outer side, *2 acyl side, *3 side chain or, on linkers, in order; H or OH if unused. Where a SMILES comes first, the peptide text is derived from it. Bridges are numbered along the chain shown (N, C = ends). [ ]: non-standard residue; d: D form. The star is where a group is joined. pTerphenylCO(4''-OnC5H11) = CCCCCOc1ccc(-c2ccc(-c3ccc(C(=O)*)cc3)cc2)cc1; Orn(4R-OH,5R-OH) = O=C([C@H](C[C@@H](O)[C@@H](O)N[*:3])N[*:1])[*:2]; hTyr(3S-OH,4S-OH) = N[C@H](C(=O)O)[C@H](O)[C@@H](O)c1ccc(O)cc1; Pro(3S-OH,4S-Me) = C[C@H]1CN[C@H](C(=O)O)[C@H]1O; Hyp = O=C(O)[C@@H]1C[C@@H](O)CN1

Assays:
Assay type in all cases: functional
[1] = tested on: Candida dubliniensis; test: Antifungal activity against Candida dubliniensis J931021 after 24 hrs by CLSI M27-A test
How it was run: (§1)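 Broth microdilution with echinocandins as aqueous doubling dilutions. Yeasts were grown overnight at 30°C in NGY and seeded at 10^3 yeasts/ml initial concentration in MOPS-buffered RPMI 1640, then incubated at 35°C for 24 h. The MIC was read visually as the lowest concentration giving a marked decrease in visible growth; paradoxical or trailing growth was noted.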

[2] = tested on: Candida dubliniensis; test: Antifungal activity against Candida dubliniensis 75/043 after 24 hrs by EUCAST test
How it was run: (§2)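 EUCAST broth microdilution with aqueous doubling dilutions of drug. Inoculum grown overnight at 30°C in NGY, then added to MOPS-buffered RPMI 1640 with 2% glucose at an initial 10^5 yeasts/ml. Incubated 35°C for 24 h. MICs taken from triplicate spectrophotometric dose-response data as 50% and 80% growth-reduction endpoints.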

[3] = tested on: Candida albicans; test: Antifungal activity against Candida albicans T25 after 24 hrs by CLSI M27-A test
How it was run: (§3)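 CLSI M27-A broth microdilution with aqueous doubling dilutions of drug. Inoculum grown overnight at 30°C in NGY medium, then added to MOPS-buffered RPMI 1640 at an initial 10^3 yeasts/ml. Incubated 35°C for 24 h. MIC read visually as the lowest concentration giving a marked decrease in visible growth; paradoxical or trailing growth noted.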

[4] = tested on: Candida dubliniensis; test: Antifungal activity against Candida dubliniensis Leic952 after 24 hrs by CLSI M27-A test; how it was run: as §1
[5] = tested on: Candida albicans; test: Antifungal activity against Candida albicans HK04M102095 after 24 hrs by EUCAST test; how it was run: as §2
[6] = tested on: Candida dubliniensis; test: Antifungal activity against Candida dubliniensis J930936 after 24 hrs by EUCAST test
How it was run: (§4)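 Yeasts were grown overnight at 30°C in NGY, then inoculated at 10^5 yeasts/ml initial concentration into MOPS-buffered RPMI 1640 with 2% glucose containing aqueous doubling dilutions of drug. Plates were held at 35°C for 24 h. MICs came from triplicate spectrophotometric dose-response data at 50% and 80% growth-reduction endpoints. Trailing meant a >100-fold gap between these endpoints; paradoxical meant regrowth ≥5% above the curve minimum.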

[7] = tested on: Candida albicans; test: Antifungal activity against Candida albicans CAI4RI after 24 hrs by CLSI M27-A test; how it was run: as §3
[8] = tested on: Candida albicans; test: Antifungal activity against Candida albicans JIMS146204 after 24 hrs by EUCAST test; how it was run: as §2
[9] = tested on: Candida dubliniensis; test: Antifungal activity against Candida dubliniensis 90/033 after 24 hrs by EUCAST test; how it was run: as §2
[10] = tested on: Candida dubliniensis; test: Antifungal activity against Candida dubliniensis ANSA 23a after 24 hrs by EUCAST test; how it was run: as §4
[11] = tested on: Candida dubliniensis; test: Antifungal activity against Candida dubliniensis B71507 after 24 hrs by CLSI M27-A test; how it was run: as §1
[12] = tested on: Candida albicans; test: Antifungal activity against Candida albicans NR2 after 24 hrs by CLSI M27-A test; how it was run: as §3
[13] = tested on: Candida albicans; test: Antifungal activity against Candida albicans NR3 after 24 hrs by EUCAST test; how it was run: as §2
[14] = tested on: Candida dubliniensis; test: Antifungal activity against Candida dubliniensis SCS17154969-1 after 24 hrs by CLSI M27-A test; how it was run: as §1
[15] = tested on: Candida dubliniensis; test: Antifungal activity against Candida dubliniensis FS after 24 hrs by CLSI M27-A test; how it was run: as §1
[16] = tested on: Candida albicans; test: Antifungal activity against Candida albicans NR3 after 24 hrs by CLSI M27-A test; how it was run: as §3
[17] = tested on: Candida albicans; test: Antifungal activity against Candida albicans JIMS146204 after 24 hrs by CLSI M27-A test; how it was run: as §3
[18] = tested on: Pichia kudriavzevii; test: Antifungal activity against Candida krusei ATCC 6258 after 24 hrs by EUCAST test; conditions: ATCC 6258, 24 h; how it was run: as §4
[19] = tested on: Candida albicans; test: Antifungal activity against Candida albicans Y109 after 24 hrs by EUCAST test; how it was run: as §2
[20] = tested on: Candida albicans; test: Antifungal activity against Candida albicans T32 after 24 hrs by CLSI M27-A test; how it was run: as §3
[21] = tested on: Candida albicans; test: Antifungal activity against Candida albicans HK04M102095 after 24 hrs by CLSI M27-A test; how it was run: as §3
[22] = tested on: Candida albicans; test: Antifungal activity against Candida albicans NCPF6525 after 24 hrs by CLSI M27-A test; how it was run: as §3
[23] = tested on: Candida albicans; test: Antifungal activity against Candida albicans SCS67023C after 24 hrs by CLSI M27-A test; how it was run: as §3
[24] = tested on: Candida dubliniensis; test: Antifungal activity against Candida dubliniensis ST after 24 hrs by CLSI M27-A test; how it was run: as §1
[25] = tested on: Candida dubliniensis; test: Antifungal activity against Candida dubliniensis SCSBB417709 after 24 hrs by EUCAST test; how it was run: as §4
[26] = tested on: Candida dubliniensis; test: Antifungal activity against Candida dubliniensis KR after 24 hrs by CLSI M27-A test; how it was run: as §1
[27] = tested on: Candida dubliniensis; test: Antifungal activity against Candida dubliniensis Leic952 after 24 hrs by EUCAST test; how it was run: as §4
[28] = tested on: Candida albicans; test: Antifungal activity against Candida albicans SCS68858 after 24 hrs by CLSI M27-A test; how it was run: as §3
[29] = tested on: Candida dubliniensis; test: Antifungal activity against Candida dubliniensis AMCC after 24 hrs by EUCAST test; how it was run: as §2
[30] = tested on: Candida dubliniensis; test: Antifungal activity against Candida dubliniensis SCS17154969-2 after 24 hrs by EUCAST test; how it was run: as §4
[31] = tested on: Candida parapsilosis; test: Antifungal activity against Candida parapsilosis ATCC 22019 after 24 hrs by CLSI M27-A test; conditions: Lodderomyces parapsilosis, ATCC 22019, 24 h; how it was run: as §1
[32] = tested on: Candida dubliniensis; test: Antifungal activity against Candida dubliniensis IK after 24 hrs by CLSI M27-A test; how it was run: as §1
[33] = tested on: Candida albicans; test: Antifungal activity against Candida albicans T28 after 24 hrs by CLSI M27-A test; how it was run: as §3
[34] = tested on: Candida dubliniensis; test: Antifungal activity against Candida dubliniensis B71507 after 24 hrs by EUCAST test; how it was run: as §4
[35] = tested on: Candida albicans; test: Antifungal activity against Candida albicans JIMS132203 after 24 hrs by EUCAST test; how it was run: as §2
[36] = tested on: Candida dubliniensis; test: Antifungal activity against Candida dubliniensis SCS65875C after 24 hrs by EUCAST test; how it was run: as §4
[37] = tested on: Candida parapsilosis; test: Antifungal activity against Candida parapsilosis ATCC 22019 after 24 hrs by EUCAST test; conditions: Lodderomyces parapsilosis, ATCC 22019, 24 h; how it was run: as §4
[38] = tested on: Candida albicans; test: Antifungal activity against Candida albicans SCS140136P after 24 hrs by CLSI M27-A test; how it was run: as §3
[39] = tested on: Candida albicans; test: Antifungal activity against Candida albicans NR4 after 24 hrs by EUCAST test; how it was run: as §2
[40] = tested on: Candida dubliniensis; test: Antifungal activity against Candida dubliniensis ST after 24 hrs by EUCAST test; how it was run: as §4
[41] = tested on: Candida albicans; test: Antifungal activity against Candida albicans SCS68858 after 24 hrs by EUCAST test; how it was run: as §2
[42] = tested on: Candida dubliniensis; test: Antifungal activity against Candida dubliniensis KR after 24 hrs by EUCAST test; how it was run: as §4
[43] = tested on: Candida albicans; test: Antifungal activity against Candida albicans AM2003/0083 after 24 hrs by CLSI M27-A test; how it was run: as §3
[44] = tested on: Candida dubliniensis; test: Antifungal activity against Candida dubliniensis SCS17154969-1 after 24 hrs by EUCAST test; how it was run: as §4
[45] = tested on: Candida albicans; test: Antifungal activity against Candida albicans JIMS132203 after 24 hrs by CLSI M27-A test; how it was run: as §3

Measured: MIC50

CCCCCOc1ccc(-c2ccc(-c3ccc(C(=O)N[C@H]4C[C@@H](O)[C@@H](O)NC(=O)[C@@H]5[C@@H](O)[C@@H](C)CN5C(=O)[C@H]([C@@H](C)O)NC(=O)[C@H]([C@H](O)[C@@H](O)c5ccc(O)cc5)NC(=O)[C@@H]5C[C@@H](O)CN5C(=O)[C@H]([C@@H](C)O)NC4=O)cc3)cc2)cc1 [ANIDULAFUNGIN] ({pTerphenylCO(4''-OnC5H11)}-[Orn(4R-OH,5R-OH)]T[Hyp][hTyr(3S-OH,4S-OH)]T[Pro(3S-OH,4S-Me)]; lactam 1-C)
0.5 µg/mL: [7] | [12] | [31] | [37]
0.063 µg/mL: [18] | [30]
0.25 µg/mL: [34]
0.13 µg/mL: [19] | [22] | [39]
8 µg/mL: [9] | [27]
1 µg/mL: [3] | [13] | [16]
≤ 0.032 µg/mL: all other assays above
